Laboratory results: the EternaBench riboswitch data

Test system: MS2 coat protein
Test: apparent Kd, MS2 coat protein; higher = weaker binding; RNA-MaP array; FMN 200 µM where present
Outline: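 SNAP-549-labelled MS2 coat protein, doubled from 0.7 or 1.5 nM to 3 µM, was titrated over designs transcribed by stalled E. coli RNA polymerase on Illumina sequencing-chip clusters. Titrations were run without and then with constant ligand in 100 mM Tris-HCl pH 7.5, 80 mM KCl, 4 mM MgCl2, BSA, DTT, yeast tRNA and Tween-20. The apparent Kd is the median of filtered per-cluster fits to green signal normalised to red-channel RNA signal and control-cluster median Fmax.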

[1] = designed as: OFF switch for flavin mononucleotide, no ligand
[2] = ligand present: flavin mononucleotide, designed as: OFF switch for flavin mononucleotide
[3] = designed as: ON switch for flavin mononucleotide, no ligand
[4] = ligand present: flavin mononucleotide, designed as: ON switch for flavin mononucleotide

Row | Sequence | apparent Kd [1] [nM] | apparent Kd [2] [nM] | apparent Kd [3] [nM] | apparent Kd [4] [nM]
1 | AACGCUAGACUAGGAUAUCGUUUACAUGAGGAUCACCCAUGUAAAGGGUAUUGUCGUCAUACGAACGAGAAGGAGUCGGUAAAU | 10.4 | 26.5 |  | 
2 | AGCCUAGCAGGAUAUGCCCGGGAUAACAUGAGGAUCACCCAUGUGACUGAUUGAUAUCCUGCAGAAGGGCUAGGGA | 24.4 | 122 |  | 
3 | GCGUUCUUGUAGAAGGUACAUGAAUUCUAUUUUUAACACAUGAAACAUGAGGAUCACCCAUGUUGUAAGGAUAUACAUGAACGC |  |  | 6.98 | 5.83
4 | AAUAAACUCACAGGAUAUAGCAUAGGCCGCGUGAACUUACAGGCGACUAUGCUAGAAGGGUGACCACAUGAGGAUCACCCAUGU |  |  | 851 | 141
5 | AGCUACGUUUCGUAGCAGCUAGGUGAGGAUAUCCUUUUACAUGAGGAUCACCCAUGUUAGCCAUGGGAGAAGGCGCCUAGAAAG |  |  | 498 | 37.7
6 | AUAUGCCAUGUAAGGAUAUACUGGAGCAUAAGCUCGUAGAAGGUACAUGAGGAUCACCCAUGUGGACCCGACAC | 29.9 | 34.9 |  | 
7 | GUAGAGUCAGGAUAUACGAGAUCGAUAGAUCAAAGAUCCUUACAUGAGGAUCACCCAUGUAGAAGGGACUCUAC | 37.4 | 677 |  | 
8 | AUUUAAAUGUCAGGAUAUGUCGGUAUAUACUCGGUAGAAGGGAUAAUUAUACUCAAGUACAUGAGGAUCACCCAUGUUAAAUCA |  |  | 21.1 | 14
9 | AAGGAACGAGGAUAUGCAGGUUGAGCUCGAGUUCGACCGGAACAUGAGGAUCACCCAUGUAGAAGGUGUAUCCC | 24.1 | 24.4 |  | 
10 | AAUAUGUUGCAGAAGGCCAUGUUGUGGUAGUACCUCAUGACAUGAGGAUCACCCAUGUCUGUGUUGGAGGAUAUGCAAUAUAUU | 7.24 | 12.3 |  | 
11 | AUUUAUUAGUAAGGAUAUACUAGCGAUUUGCUUGUAGAAGGUACAGUCUUAUGUAUAACAUGUUAACAUGAGGAUCACCCAUGU |  |  | 44.4 | 27.5
12 | GCUAGUGCUGUGAGGAUAUGUGAUCGGAAAUGAUCGUAGAAGGCACAUGAGGAUCACCCAUGUAAGGUGCUAGU | 287 | 37.6 |  | 
13 | AGAAAAGCAGGAUAUAUCCGGGAUAACAUGAGGAUCACCCAUGUGACCGCUUGAUAUCCUAUAGAAGGGCUUAAGA | 24.4 | 51.2 |  | 
14 | UUUAAGAAUGAAGGAUAUCUAAAAGUAAUCUUAAGAGAAGGUCAAUAGAACAUGAGGAUCACCCAUGUUAGAAUAGAUGGGUUU | 96.7 | 110 |  | 
15 | UCAGGCUUCGAGAAGGACAUGAGGAUCACCCAUGUGCGUGUGAAGCAGCCAAAAGGCUGCAUCAUGUAGGAUAUCGGAGUCUGC | 81.8 | 552 |  | 
16 | UUAUACAUGAGGAUCUCCCAUGACAUGAGGAUCACCCAUGUGCAGGAUAUACGUGUUAUAAUAUAGUAGAAGGGCAGACUAUAU | 41.1 | 74.3 |  | 
17 | GGGUACAUCGCAGGAUAUCAUGUAAAUACAUGAGGAUCACCCAUGUCGAUGGAGACAUCGGAGAUUGAGAAGGCCGAUGUACCG |  |  | 622 | 322
18 | CAUGUGAGCGAGGAUAUUUUACGGGAAACUUUCAGAGAAGGCGCUACAUGAGGAUCACCCAUGUCCGUCAGUCC | 41.7 | 94.8 |  | 
19 | UUGGUUAUACAAGGAUAUCAAUUAUAUACACAUCCUACAUGAGGAUCACCCAUGUUUUAUUUUUUUGAGAAGGUGUAUUGUCGG |  |  | 22.4 | 29

Row | Sequence | apparent Kd [1] [nM] | apparent Kd [2] [nM] | apparent Kd [3] [nM] | apparent Kd [4] [nM]
20 | AGUCAUACAGGAUAUACAUGAGGAUCACCCAUGUAAAUCCUAAAUGGGUGAUCCUCAUGUAGAAGGGUAUGACA | 20.7 | 17.1 |  | 
21 | UUCGACGUCGUAGGAUAUGUAGGAUAUUCCUACAUGAGGAUCACCCAUGUUGACAUGGAAGAAGGACAGAAGGACGAUGUCCAU |  |  | 301 | 6.4
22 | GGAGCAUAUCAAUACAUGAGGAUCACCCAUGUCGAAUGAUAUGAGGAUAUGCAUCGGAAAACGAUGUAGAAGGCAUAGUGCUCC |  |  | 9.14 | 5.58
23 | UUUAGUUCAGGAUAUGUAGAUUUUAACAUGAGGAUCACCCAUGUAGAUCCUGAUCCUGCUACAGAAGGAAAGAUUU | 26.9 | 25.5 |  | 
24 | CUCCUACAUGAGGAUCACCCAUGUCAGGAUAUCUCAGUGGCACCUAAAUUCGCCACCCAGAGAAGGGACGUGCA | 13.9 | 16.6 |  | 
25 | CUGGUGUCAGGAUAUGCAUAGCAGUGACCGGAACCCGGUCAGCAGAAGGGACAUGAGGAUCACCCAUGUUAAUA | 24.2 | 57.7 |  | 
26 | AUGUAGGUAGGAUAUGCAUAGAUAUACAUUCAUGUGGAUUUACAUGAGGAUCACCCAUGUAGAAGGACCUAAAA | 34.1 | 107 |  | 
27 | AGUGUAUCCCUAGGAUAUGCACAUGAGGAUCACCCAUGUAAACCCGCGCAGGCUCUUCUCAUGUCGCAGAAGGAGGGACCCGGA | 311 | 39.6 |  | 
28 | GGAAAACAUGAGGAUCACCCAUGUGAAAACGUGGGAGGAUAUGGAUGGAAACCAUACUGUCCAGAAGGCCCAUGUC |  |  | 67.6 | 18.9
29 | GUAGCUAUCGGAGGAUAUUCAUACCGGAAACGGACAUGAGGAUCACCCAUGUGCGGAAACGCUUGGGAGAAGGCCGAUAGCUAC |  |  | 247 | 19.4
30 | GUGCAUACGUGAGGAUAUGUAUUAGAUAGUGGUACAGAAGGCAUGUCAGAUGACAUGAGGAUCACCCAUGUUGGCAAAAUGCGC |  |  | 47.5 | 10.2
31 | GCGGAGUGAGGAUAUAGAACUUAAGGUACCAAUAAGGUACCCUAGAAGGCACAUGAGGAUCACCCAUGUACCGC | 24.3 | 24.4 |  | 
32 | GGACGUAAAGAGAAGGGCUACUGGUUGAAACCUGCGGCCUCUGGAACAUGAGGAUCACCCAUGUAGCAGGAUAUCUUUGCACCA | 157 | 26.7 |  | 
33 | GUUGGUGUAGAAGGAUAUUGGUGAGGCGUCUUGUACAUGAGGAUCACCCAUGUCAUUCUGCACGCCGAGAAGGUCUGCAAUUGG |  |  | 67.9 | 57
34 | CUGUGUUGCGGGCAGGAUAUGUAUUGGAGUACAUGAGGAUCACCCAUGUGCGGGUGUUUCACCCGACAGAAGGGCCAAUCGCGAC |  |  | 128 | 24.5
35 | AGGUAUCCUGAGAAAUUUCUCCACAUGAGGAUCACCCAUGUAGAGGAUAUCGACGCUGUGCGGUUCGAGAAGGCUACACUAAAA |  | 15.3 |  | 
36 | ACUUGUAAGUAGAAGGCAGUCAUUAUAUUAAUCAUGUAGACAUGAGGAUCACCCAUGUAGAGUACUGAGGAUAUACAUCGAUAG | 12.5 | 9.85 |  | 
37 | UCAUUUAUUACAGGAUAUGUUAGAAUUCAGUUGUUUGGUUAUUACAUAUUAACAGAAGGGUAGAACAUGAGGAUCACCCAUGUA |  |  | 114 | 81.5
38 | GCAGCAUAGUUUACUAACUGUUACAUGAGGAUCACCCAUGUUUAGGAUAUGGUCUGGAUUACAGGCCAGAAGGGAACAAGCUGC | 14.6 | 12.3 |  | 

Row | Sequence | apparent Kd [1] [nM] | apparent Kd [2] [nM] | apparent Kd [3] [nM] | apparent Kd [4] [nM]
39 | GUAACUUAUGUCAGGAUAUUACACGCAUUGCGUGGUGAGAAGGGACAUGAGGAUCACCCAUGUCCGGAUGCGGG | 39.8 | 62.6 |  | 
40 | ACGUAUAGAGGAUAUACAGAAUAUUACAUGAGGAUCACCCAUGUUCUUCAAUGUAUAUUUGUAGAAGGCUAAUGAA | 60.7 | 281 |  | 
41 | UGGUACAUGGGAGGAUAUGGGAAGUUAACAUGAGGAUCACCCAUGUUAUGCCGAAAGGCAAAGAACUAGAAGGCCCAUGUACCU |  |  | 16.7 | 16.1
42 | UCGAUGUAAGAGAAGGAGGACUUCAUGAGGAUCACCCAUGUGUUAGUACUUAGGAUAUUUGACAACAUGAGGAUCACCCAUGUC |  |  | 64.3 | 61.6
43 | GUAGCAUACAGAGGAUAUUCAAAACCGCAAAGCGGACAUGAGGAUCACCCAUGUGGCGAAAGCCGGGAGAAGGCUGAAUGCUAC |  |  | 18.7 | 16.1
44 | GAGGAGCAAGGAUAUACGAGGAUAGGGAAGGUUGGAGAGUGACAUGAGGAUCACCCAUGUAGAAGGUGCAAGGG | 114 | 74 |  | 
45 | CCGAAUUAGUAGGAUAUAGGAGUCGAUAGACACCUAGAAGGACUAACAUGAGGAUCACCCAUGUGUCCUAUCGG | 14.6 | 31.5 |  | 
46 | AGAAAACAUGAGGAUCACCCAUGUAGAAAUAUGGGAGGAUAUACAAAGACGAAAGUCAGAGUAGAAGGCCUAAAAA |  |  | 65.2 | 17.6
47 | AUAAAACAUGAGGAUCACCCAUGUCAACAAAGUCGAGGAUAUGGGCAAAGAAAAUAAGAACCAGAAGGCGAAUAAU |  |  | 260 | 45
48 | CCAUGACAAAGUCAUGGAUUACGAACAUGAGGAUCACCCAUGUAGGAUAUGCUACUCAAAGAGUAGCAGAAGGACAUGUGUCUU | 32.9 | 165 |  | 
49 | AGUGUCAUCGAGAAGGCCUCGACAUGAGGAUCACCCAUGUUGUUAUAUGGGAGGAUAUCGAUGAUACAGCUACGUUUCGUAGCA |  |  | 51.6 | 14.7
50 | AUUUUAAUAUAGGAUAUCGAAUUUAUUAUUUAACGAGAAGGAUAAACAUGAGGAUCACCCAUGUGGUAUCAUGG | 126 | 117 |  | 
51 | AAUCCACAUGAGGAUCACCCAUGUCAGGAUAUACGCAUCGGACCGAUCGGCUGUUUGGGUAGAAGGGACGUGCA | 16 | 16.1 |  | 
52 | CGAAGUAGCACAGGAUAUCAUACAUGAGGAUCACCCAUGUCAAGAAACAAAUGAGAAGGGUGCAGGCGGUGUUGGAGCUGUUGC |  |  | 99.4 | 14.1
53 | UUGUUCUGAGGAUAUACAUGAGGAUCACCCAUGUGUUUCUGCUUGGUGUCUAGCGAAUGUAGAAGGCUGUUCUC | 21.7 | 22.9 |  | 
54 | CUCAAACAUGAGGAUCACCCAUGUGUUGUCAUGGGAGGAUAUCUAAGUUCAUUGUAUUCAGGAGAAGGCCUAUGUC |  |  | 310 | 34.4
55 | UGUCGGAGCAGAGGAUAUUACAUGAGGAUCACCCAUGUAUGAACCAAUAGCUGGAAACAGCAAUGUUAGAAGGCUGCUCCGACA | 5.23 | 6.86 |  | 
56 | GGACGUCACUCAAACAAUUAAACAUGAGGAUCACCCAUGUCACAGGAUAUGGAUCCUAAUUGGAUCCAGAAGGGUGAGACGUCC |  |  | 251 | 222
